“And” between values parts separate entries of the source, which are not always exact repeats. Equal values may be shown once.
System: Fibroblast
Assay: Multiplex assay against human fibroblast
Format: toxicity, cell-based
Conditions: number of replicates 2
Method in brief: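 At seeding, live cells were stained with Hoechst33342, BioTracker Green Microtubule Cytoskeleton Dye, MitoTracker Red and Annexin V Alexa Fluor 680. After compound addition they were imaged on a CQ1 microscope at 37°C and 5% CO2, and CellPathfinder machine-learning gating sorted them into Hoechst high-intensity objects or normal cells, with normal cells further split into healthy, pyknosed or fragmented nuclei and pyknosed cells into mitotic or apoptotic. Tubulin, mitochondrial-mass and membrane-permeability phenotypes are given as per cents of cells with healthy nuclei.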

[1] = 12 h, 1 µM, compound concentration 1 uM
[2] = 12 h, 10 µM, compound concentration 10 uM
[3] = 24 h, 1 µM, compound concentration 1 uM
[4] = 24 h, 10 µM, compound concentration 10 uM
[5] = 48 h, 1 µM, compound concentration 1 uM
[6] = 48 h, 10 µM, compound concentration 10 uM

## COc1cc(OC)cc(C(=O)NNC(=O)Nc2cccc3ccccc23)c1
[1]
  Population Apoptotic (%): 32% and 47%
  Population Fragmented Nuclei (%): 6% and 18%
  Population Healthy Nuclei (%): 77% and 72%
  Population Hoechst High Intensity Objects (%): 0%
  Population Membrane Permeable-Phenotype (%): 3%
  Population Mitochondria Different-Phenotype (%): 0% and 1%
  Population Mitotic Cells (%): 67% and 52%
  Population Normal (%): 100%
  Population Pyknosed Nuclei (%): 15% and 8%
  Population Tubulin-Different-Phenotype (%): 10% and 5%
  Total Cell Count: 196 and 216
[2]
  Population Apoptotic (%): 34% and 37%
  Population Fragmented Nuclei (%): 9% and 7%
  Population Healthy Nuclei (%): 70% and 85%
  Population Hoechst High Intensity Objects (%): 0%
  Population Membrane Permeable-Phenotype (%): 3% and 2%
  Population Mitochondria Different-Phenotype (%): 1% and 0%
  Population Mitotic Cells (%): 65% and 62%
  Population Normal (%): 100%
  Population Pyknosed Nuclei (%): 20% and 7%
  Population Tubulin-Different-Phenotype (%): 12% and 6%
  Total Cell Count: 159 and 228
[3]
  Population Apoptotic (%): 41% and 50%
  Population Healthy Nuclei (%): 87% and 76%
  Population Hoechst High Intensity Objects (%): 0%
  Population Membrane Permeable-Phenotype (%): 3% and 1%
  Population Mitochondria Different-Phenotype (%): 2% and 0%
  Population Mitotic Cells (%): 58% and 50%
  Population Normal (%): 100%
  Population Pyknosed Nuclei (%): 8% and 6%
  Population Tubulin-Different-Phenotype (%): 11% and 3%
  Total Cell Count: 199 and 203
[4]
  Population Apoptotic (%): 38% and 25%
  Population Fragmented Nuclei (%): 10%
  Population Healthy Nuclei (%): 77% and 85%
  Population Hoechst High Intensity Objects (%): 0%
  Population Membrane Permeable-Phenotype (%): 3% and 0%
  Population Mitochondria Different-Phenotype (%): 2% and 0%
  Population Mitotic Cells (%): 61% and 75%
  Population Normal (%): 100% and 99%
  Population Pyknosed Nuclei (%): 11% and 3%
  Total Cell Count: 155 and 236
[5]
  Population Apoptotic (%): 62% and 56%
  Population Fragmented Nuclei (%): 7% and 15%
  Population Healthy Nuclei (%): 88% and 78%
  Population Hoechst High Intensity Objects (%): 0%
  Population Membrane Permeable-Phenotype (%): 1% and 2%
  Population Mitochondria Different-Phenotype (%): 0%
  Population Mitotic Cells (%): 37% and 43%
  Population Normal (%): 100%
  Population Pyknosed Nuclei (%): 3% and 6%
  Population Tubulin-Different-Phenotype (%): 5% and 1%
  Total Cell Count: 213 and 238
[6]
  Population Apoptotic (%): 66% and 70%
  Population Fragmented Nuclei (%): 12% and 9%
  Population Healthy Nuclei (%): 82% and 86%
  Population Hoechst High Intensity Objects (%): 0%
  Population Membrane Permeable-Phenotype (%): 5% and 0%
  Population Mitochondria Different-Phenotype (%): 0%
  Population Mitotic Cells (%): 33% and 30%
  Population Normal (%): 99%
  Population Pyknosed Nuclei (%): 5% and 4%
  Population Tubulin-Different-Phenotype (%): 8% and 1%
  Total Cell Count: 165 and 243

## CN(C)CC#Cc1ccc2[nH]c3c(c2c1)-c1nc(N)ncc1CCC3
[1]
  Population Apoptotic (%): 30% and 35%
  Population Fragmented Nuclei (%): 32% and 18%
  Population Healthy Nuclei (%): 49% and 55%
  Population Hoechst High Intensity Objects (%): 0%
  Population Membrane Permeable-Phenotype (%): 4% and 6%
  Population Mitochondria Different-Phenotype (%): 2% and 0%
  Population Mitotic Cells (%): 69% and 64%
  Population Normal (%): 100%
  Population Pyknosed Nuclei (%): 17% and 25%
  Population Tubulin-Different-Phenotype (%): 23% and 28%
  Total Cell Count: 293 and 186
[2]
  Population Fragmented Nuclei (%): 25% and 22%
  Population Healthy Nuclei (%): 49% and 62%
  Population Hoechst High Intensity Objects (%): 0%
  Population Membrane Permeable-Phenotype (%): 0% and 5%
  Population Mitochondria Different-Phenotype (%): 2% and 1%
  Population Mitotic Cells (%): 61% and 89%
  Population Normal (%): 100% and 99%
  Population Pyknosed Nuclei (%): 25% and 15%
  Population Tubulin-Different-Phenotype (%): 26% and 31%
  Total Cell Count: 228 and 378
[3]
  Population Apoptotic (%): 48% and 47%
  Population Fragmented Nuclei (%): 18% and 27%
  Population Healthy Nuclei (%): 65% and 60%
  Population Hoechst High Intensity Objects (%): 0%
  Population Membrane Permeable-Phenotype (%): 7% and 1%
  Population Mitochondria Different-Phenotype (%): 0% and 4%
  Population Mitotic Cells (%): 51% and 52%
  Population Normal (%): 100% and 99%
  Population Pyknosed Nuclei (%): 16% and 11%
  Population Tubulin-Different-Phenotype (%): 25% and 26%
  Total Cell Count: 221 and 287
[4]
  Population Apoptotic (%): 39% and 42%
  Population Fragmented Nuclei (%): 19% and 16%
  Population Healthy Nuclei (%): 62% and 56%
  Population Hoechst High Intensity Objects (%): 4% and 1%
  Population Membrane Permeable-Phenotype (%): 4% and 1%
  Population Mitochondria Different-Phenotype (%): 4% and 3%
  Population Mitotic Cells (%): 60% and 57%
  Population Normal (%): 95% and 98%
  Population Pyknosed Nuclei (%): 17% and 26%
  Population Tubulin-Different-Phenotype (%): 52% and 43%
  Total Cell Count: 286 and 184
[5]
  Population Apoptotic (%): 70% and 47%
  Population Fragmented Nuclei (%): 25% and 32%
  Population Healthy Nuclei (%): 65% and 62%
  Population Hoechst High Intensity Objects (%): 1% and 2%
  Population Membrane Permeable-Phenotype (%): 3%
  Population Mitochondria Different-Phenotype (%): 0%
  Population Mitotic Cells (%): 29% and 52%
  Population Normal (%): 98% and 97%
  Population Pyknosed Nuclei (%): 9% and 5%
  Population Tubulin-Different-Phenotype (%): 24% and 17%
  Total Cell Count: 266 and 347
[6]
  Population Apoptotic (%): 68% and 64%
  Population Fragmented Nuclei (%): 13% and 6%
  Population Healthy Nuclei (%): 67% and 77%
  Population Hoechst High Intensity Objects (%): 0% and 5%
  Population Membrane Permeable-Phenotype (%): 13% and 12%
  Population Mitochondria Different-Phenotype (%): 1% and 5%
  Population Mitotic Cells (%): 31% and 35%
  Population Normal (%): 100% and 94%
  Population Pyknosed Nuclei (%): 18% and 16%
  Population Tubulin-Different-Phenotype (%): 52% and 63%
  Total Cell Count: 153 and 185
